Test results from ChEMBL document CHEMBL3352626, “Synthesis and biological evaluation of novel oxindole-based RTK inhibitors as anti-cancer agents” (Bioorg Med Chem, 2014).

Legend:
[1] = Antiproliferative activity against human HCC827 cells at 10 uM after 72 hrs by MTS assay; format: functional
[2] = Antiproliferative activity against human H460 cells at 10 uM after 72 hrs by MTS assay; format: functional, NCI-H460
[3] = Antiproliferative activity against human SKBR3 cells at 10 uM after 72 hrs by MTS assay; format: functional, SK-BR-3
How it was run: (§1)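 Single-concentration screen. Cells at 4 × 10^4 cells/ml, seeded and incubated overnight, then given 10 µM compound in DMSO for 72 h (37 °C, 5% CO2), with DMSO-only controls. MTS added for 4 h and A490 read. Percent inhibition = (1 − OD490 treated/OD490 control) × 100, from triplicate experiments.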

[4] = Antiproliferative activity against human Bel7402 cells at 10 uM after 72 hrs by MTS assay; format: functional, Bel-7402
[5] = Antiproliferative activity against human SGC7901 cells at 10 uM after 72 hrs by MTS assay; format: functional, SGC-7901
[6] = test system: NCI-H1975; experiment: Antiproliferative activity against human NCI-H1975 cells at 10 uM after 72 hrs by MTS assay; format: functional; how it was run: as §1
[7] = Antiproliferative activity against human PM8910 cells at 10 uM after 72 hrs by MTS assay; format: functional
[8] = test system: U-251; experiment: Antiproliferative activity against human U251 cells at 10 uM after 72 hrs by MTS assay; format: functional; how it was run: as §1
[9] = test system: A549; experiment: Antiproliferative activity against human A549 cells at 10 uM after 72 hrs by MTS assay; format: functional

SMILES	Activity [1]	Activity [2]	Activity [3]	Activity [4]	Activity [5]	Activity [6]	Activity [7]	Activity [8]	Activity [9]
O=C1Nc2ccc(Cl)cc2/C1=N/NC(=O)c1ccco1	7.22%	17.15%	23.68%	12.57%	10.02%	27.45%	15.69%	12.52%	11.52%
O=C1Nc2ccc(Cl)cc2/C1=C/c1c[nH]c2ncccc12	25.9%	48.99%	10.07%	34.51%	31.4%	48.72%	29.28%	5.49%	34.13%
O=C1Nc2ccc(Cl)cc2/C1=N/c1ccc2[nH]ccc2c1	20.17%	9.99%	11.83%	13.44%	12.49%	21.92%	10.94%	26.95%	-10.32%
CCOC(=O)c1ccc(/N=C2\C(=O)Nc3ccc(Cl)cc32)c(Nc2cc(OC)cc(OC)c2)c1	41.43%	57.08%	41.17%	28.63%	64.74%	65.83%	42.24%	7.98%	32.9%
CCn1c2ccccc2c2cc(/N=C3/C(=O)Nc4ccc(Cl)cc43)ccc21	37.81%	30.28%	20.02%	16.52%	15.22%	59.78%	24.55%	8.03%	26.46%
C=CC(=O)N1CCN(c2ccc(/C=C3\C(=O)Nc4ncccc43)cc2)CC1	22.4%	7.69%	13.65%	12.29%	6.35%	35.6%	19.94%	12.58%	25.1%
Cc1cc2cc(/N=C3\C(=O)Nc4ccc(Cl)cc43)ccc2[nH]1	23.12%	8.51%	9.84%	6.73%	7.05%	26.35%	12.97%	7.94%	7.35%
O=C1Nc2ccc(Cl)cc2/C1=N/c1ccc2ncccc2c1	36.53%	24.3%	24.97%	0.92%	11.48%	48.22%	17.04%	-1.16%	33.82%
O=C1Nc2ccc(Cl)cc2/C1=N/c1ccc2nc(S)[nH]c2c1	19.19%	5.31%	8.27%	10.23%	4.79%	26.56%	10.36%	-4.89%	11.87%
CCOC(=O)c1ccc(/N=C2\C(=O)Nc3ccc(Cl)cc32)c(N2CCOCC2)n1	18.58%	14.19%	14.58%	8.58%	2.89%	34.78%	21.97%	7.69%	24.53%
Cn1cc(/C=C2/C(=O)Nc3ncccc32)c2ccccc21	37.21%	19.17%	8.29%	24.47%	22.39%	38.04%	22.23%	-0.65%	11.36%
O=C1Nc2ccccc2/C1=C/c1ccc(N2CCN(C(=O)c3ccccc3)CC2)cc1	53.47%	35.67%	27.26%	30.87%	23.7%	42.39%	40.43%	11.33%	23.47%
O=C1Nc2ncccc2/C1=C/c1ncc[nH]1	-5.39%	13.74%	-0.35%	3.18%	12.69%	22.81%	0.71%	-2.99%	6.76%
O=C1Nc2ccccc2/C1=C/c1ccc(N2CCOCC2)cc1	34.26%	26.56%	11.93%	23.53%	17.89%	28.96%	14.19%	1.92%	37.09%
O=C1Nc2ncccc2/C1=C/c1ccc(N2CCN(C(=O)CCCl)CC2)cc1	13.18%	7.98%	10.56%	12.01%	5.55%	17.66%	14.97%	-2.81%	5.2%
O=C1Nc2ccc(Cl)cc2/C1=N/c1ccc2cc[nH]c2c1	24.95%	17.08%	14.03%	5.59%	-0.27%	47.6%	11.93%	-5.47%	10.2%
COc1cc(OC)c(/C=C2\C(=O)Nc3ncccc32)c(OC)c1	17.03%	53.98%	2.1%	40.41%	35.63%	66.49%	41.21%	7.46%	39.96%
O=C1Nc2ncccc2/C1=C/c1ccc(N2CCN(C(=O)c3ccccc3)CC2)cc1	21.77%	17.24%	9.07%	17.58%	15.99%	35.62%	13.74%	3.44%	10.59%
O=C1Nc2ncccc2/C1=C/c1ccc(N2CCOCC2)cc1	10.19%	32.46%	2.52%	9.16%	21.38%	9.21%	-1.48%	-3.95%	12.18%
O=CN1CCN(c2ccc(/C=C3\C(=O)Nc4ncccc43)cc2)CC1	14.61%	13.68%	7.8%	15.45%	9.66%	23.51%	10.13%	-12.2%	0.14%
O=C1Nc2ccc(Cl)cc2/C1=N/NC(=O)c1ccc(N2CCOCC2)c([N+](=O)[O-])c1	3.85%	7.06%	11.88%	0.27%	0.54%	17.93%	8.98%	-8.37%	7.93%
O=CN1CCN(c2ccc(/C=C3\C(=O)Nc4ccccc43)cc2)CC1	26.61%	32.06%	7.42%	25.97%	16.5%	27.15%	27.47%	2.24%	25.54%
O=C1Nc2ncccc2/C1=C/c1c[nH]c2ccc(Br)cc12	39.64%	39.48%	27.26%	42.22%	32.51%	71.46%	40.59%	5.06%	29.66%
Nc1nc(N2CCOCC2)ccc1/N=C1\C(=O)Nc2ccc(Cl)cc21	33.66%	37.48%	17.97%	18.8%	18.63%	56.34%	26.03%	-0.07%	34.07%
O=C1Nc2ncccc2/C1=C/c1c[nH]c2ccccc12	7.27%	7.2%	2.64%	18.98%	24.68%	13.11%	3.22%	0.83%	5.4%
O=C1Nc2ncccc2/C1=C/c1ccccc1C(F)(F)F	1.3%	16.53%	5.96%	7.05%	13.97%	31.12%	29.66%	-5.87%	11.09%
